Laboratory results reported in ChEMBL document CHEMBL1141702 (Bioorg Med Chem Lett, 2008).

Tests used:
[1] = biological target: Sigma non-opioid intracellular receptor 1 (Cavia porcellus, UniProt Q60492); assay: Displacement of [3H](+)-pentazocine from sigma 1 receptor in guinea pig brain membrane; format: cell membranes
In short: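 Tissue was previously frozen guinea pig brain minus cerebellum, incubated 120 min at 25 °C. Ki values derived from competition binding.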

[2] = biological target: Sodium-dependent serotonin transporter (Rattus norvegicus, UniProt P31652); assay: Displacement of [3H]citalopram from SERT in rat brain stem membrane; format: cell membranes
Sodium-dependent serotonin transporter, sequence (P31652 whole entry): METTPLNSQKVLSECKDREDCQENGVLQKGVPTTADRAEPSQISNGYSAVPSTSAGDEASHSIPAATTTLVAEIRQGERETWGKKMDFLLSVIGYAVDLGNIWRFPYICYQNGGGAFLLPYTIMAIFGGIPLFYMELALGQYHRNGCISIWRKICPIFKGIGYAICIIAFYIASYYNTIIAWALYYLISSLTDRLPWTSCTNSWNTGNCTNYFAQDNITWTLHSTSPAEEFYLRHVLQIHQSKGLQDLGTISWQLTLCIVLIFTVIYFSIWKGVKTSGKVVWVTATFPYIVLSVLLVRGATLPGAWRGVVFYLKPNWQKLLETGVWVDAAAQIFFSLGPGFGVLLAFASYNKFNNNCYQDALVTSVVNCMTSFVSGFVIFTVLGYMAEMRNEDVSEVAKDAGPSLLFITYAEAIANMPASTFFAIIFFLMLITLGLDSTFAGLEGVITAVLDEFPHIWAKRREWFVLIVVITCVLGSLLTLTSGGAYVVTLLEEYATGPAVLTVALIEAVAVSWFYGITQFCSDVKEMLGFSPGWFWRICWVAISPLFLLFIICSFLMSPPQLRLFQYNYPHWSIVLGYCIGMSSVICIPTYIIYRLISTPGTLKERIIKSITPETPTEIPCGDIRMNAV
In short: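 [³H]Citalopram binding in previously frozen rat brain stem, buffer 50 mM Tris, 5 mM KCl, 120 mM NaCl. Incubation 60 min at 25 °C. Ki values derived from competition binding.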

[3] = biological target: Sodium-dependent dopamine transporter (Rattus norvegicus, UniProt P23977); assay: Displacement of [3H]WIN-35428 from DAT in rat striatum membrane; format: cell membranes
Sodium-dependent dopamine transporter, sequence (P23977 whole entry): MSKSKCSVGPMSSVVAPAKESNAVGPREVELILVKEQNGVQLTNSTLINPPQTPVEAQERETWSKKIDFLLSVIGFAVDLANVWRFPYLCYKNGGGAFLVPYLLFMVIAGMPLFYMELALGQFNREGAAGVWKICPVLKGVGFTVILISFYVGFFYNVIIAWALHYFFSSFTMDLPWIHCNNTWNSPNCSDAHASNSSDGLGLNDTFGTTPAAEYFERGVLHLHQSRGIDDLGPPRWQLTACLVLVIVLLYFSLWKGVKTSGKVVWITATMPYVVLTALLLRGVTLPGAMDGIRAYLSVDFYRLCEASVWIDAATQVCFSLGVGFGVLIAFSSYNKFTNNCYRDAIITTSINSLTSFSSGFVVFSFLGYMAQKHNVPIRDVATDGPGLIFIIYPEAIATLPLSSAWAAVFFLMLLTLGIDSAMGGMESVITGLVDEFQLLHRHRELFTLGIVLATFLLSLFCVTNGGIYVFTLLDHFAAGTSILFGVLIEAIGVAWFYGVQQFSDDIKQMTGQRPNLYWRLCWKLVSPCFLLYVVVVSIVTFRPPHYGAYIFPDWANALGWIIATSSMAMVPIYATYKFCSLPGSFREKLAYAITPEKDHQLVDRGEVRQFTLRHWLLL

[4] = biological target: Transporter (Rattus norvegicus, UniProt Q63380); assay: Displacement of [3H]nisoxetine from NET in rat frontal cortex membrane; format: cell membranes
Transporter, sequence (Q63380 whole entry): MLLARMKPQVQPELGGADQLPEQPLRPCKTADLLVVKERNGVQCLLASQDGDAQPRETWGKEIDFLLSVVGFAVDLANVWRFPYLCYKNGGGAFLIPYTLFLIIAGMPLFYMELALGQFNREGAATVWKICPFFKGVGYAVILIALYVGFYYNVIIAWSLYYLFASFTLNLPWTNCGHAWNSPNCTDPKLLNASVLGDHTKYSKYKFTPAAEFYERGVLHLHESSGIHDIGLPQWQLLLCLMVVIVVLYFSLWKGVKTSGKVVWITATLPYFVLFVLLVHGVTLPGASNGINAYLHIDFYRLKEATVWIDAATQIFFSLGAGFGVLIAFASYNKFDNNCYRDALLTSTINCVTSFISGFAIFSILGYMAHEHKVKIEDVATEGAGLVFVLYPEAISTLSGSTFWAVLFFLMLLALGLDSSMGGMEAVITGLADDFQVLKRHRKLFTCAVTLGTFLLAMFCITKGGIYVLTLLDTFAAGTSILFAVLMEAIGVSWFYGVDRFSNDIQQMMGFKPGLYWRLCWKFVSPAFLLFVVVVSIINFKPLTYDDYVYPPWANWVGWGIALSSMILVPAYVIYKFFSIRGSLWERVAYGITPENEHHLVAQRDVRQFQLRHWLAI
In short: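 Assay used previously frozen rat frontal cortex with [³H]nisoxetine in 50 mM Tris, 5 mM KCl, 120 mM NaCl buffer. Incubated 180 min on ice. Ki values derived from competition binding.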

[5] = Selectivity ratio of Ki for rat brain stem SERT to Ki for guinea pig brain sigma 1 receptor
[6] = species: Rattus norvegicus; assay: Selectivity ratio of Ki for rat brain stem SERT to Ki for rat striatum DAT; format: tissue-based
[7] = species: Rattus norvegicus; assay: Selectivity ratio of Ki for rat brain stem SERT to Ki for rat frontal cortex NET; format: tissue-based

Sigma non-opioid intracellular receptor 1, sequence (Q60492 whole entry): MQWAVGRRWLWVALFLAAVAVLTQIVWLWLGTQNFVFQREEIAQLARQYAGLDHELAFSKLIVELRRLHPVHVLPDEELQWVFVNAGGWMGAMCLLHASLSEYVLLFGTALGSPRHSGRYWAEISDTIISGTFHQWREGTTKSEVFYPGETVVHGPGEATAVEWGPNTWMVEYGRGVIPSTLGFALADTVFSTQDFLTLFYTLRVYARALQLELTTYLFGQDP

Row | Structure (SMILES) | Ki [1] | Ki [2] | Ki [3] | Ki [4] | Ratio Ki [5] | Ratio Ki [6] | Ratio Ki [7]
1 | CC(C)C(=O)OC(CCN1CCN(CCCN(c2ccc(F)cc2)c2ccc(F)cc2)CC1)c1ccccc1 (stereo not given) | 88.3 nM | 543 nM | 9.36 nM |  |  |  | 
2 | O=C(CCc1ccccc1)OC(CCN1CCN(CCCN(c2ccc(F)cc2)c2ccc(F)cc2)CC1)c1ccccc1 (stereo not given) | 235 nM | 1300 nM | 36.6 nM |  |  |  | 
3 | CCCC(=O)O[C@@H](Cc1ccccc1)CN1CCN(CCCN(c2ccc(F)cc2)c2ccc(F)cc2)CC1 | 292 nM | 1680 nM | 33.5 nM |  |  |  | 
4 | O=C(CCCc1ccccc1)OC(CCN1CCN(CCCN(c2ccc(F)cc2)c2ccc(F)cc2)CC1)c1ccccc1 (stereo not given) | 246 nM | 2190 nM | 51.3 nM | > 10000 nM |  |  | 
5 | C=CC(=O)O[C@@H](Cc1ccccc1)CN1CCN(CCCN(c2ccc(F)cc2)c2ccc(F)cc2)CC1 | 45.5 nM | 660 nM | 3.26 nM | 810 nM |  |  | 
6 | O=C(Cc1ccccc1)OC(CCN1CCN(CCCN(c2ccc(F)cc2)c2ccc(F)cc2)CC1)c1ccccc1 (stereo not given) | 135 nM | 1230 nM | 14.9 nM | 2740 nM | 9 | 83 | 184
7 | CC(=O)O[C@@H](Cc1ccccc1)CN1CCN(CCCN(c2ccc(F)cc2)c2ccc(F)cc2)CC1 | 75 nM | 835 nM | 21.7 nM |  |  |  | 
8 | Fc1ccc(C(OCCN2CCN(CCCc3ccccc3)CC2)c2ccc(F)cc2)cc1 [VANOXERINE] | 50.8 nM |  |  |  |  |  | 
9 | CCC(=O)OC(CCN1CCN(CCCN(c2ccc(F)cc2)c2ccc(F)cc2)CC1)c1ccccc1 (stereo not given) | 76 nM | 273 nM | 5.57 nM | 1500 nM | 14 | 49 | 269
10 | C=CC(=O)OC(CCN1CCN(CCCN(c2ccc(F)cc2)c2ccc(F)cc2)CC1)c1ccccc1 (stereo not given) | 87.3 nM | 318 nM | 6.71 nM | 1950 nM |  |  | 
11 | CCCN(CCC)CCc1ccc(OC)c(OCCc2ccccc2)c1 |  | > 10000 nM | 3620 nM |  |  |  | 
12 | CC(=O)OC(CCN1CCN(CCCN(c2ccc(F)cc2)c2ccc(F)cc2)CC1)c1ccccc1 (stereo not given) | 56.6 nM | 204 nM | 4.28 nM | 990 nM |  |  | 
13 | O[C@H](Cc1ccccc1)CN1CCN(CCCN(c2ccc(F)cc2)c2ccc(F)cc2)CC1 | 33.4 nM | 521 nM | 5.36 nM | 2110 nM |  |  | 
14 | C[C@@H]1CN(CCCn2c3ccccc3c3ccccc32)C[C@H](C)N1 [RIMCAZOLE] |  |  | 97.7 nM |  |  |  | 
15 | O[C@@H](Cc1ccccc1)CN1CCN(CCCN(c2ccc(F)cc2)c2ccc(F)cc2)CC1 | 28.1 nM | 779 nM | 1.72 nM | 766 nM |  |  | 
16 | CCC(=O)O[C@@H](Cc1ccccc1)CN1CCN(CCCN(c2ccc(F)cc2)c2ccc(F)cc2)CC1 | 81.8 nM | 1040 nM | 15.1 nM |  |  |  | 
17 | O=C(Cc1ccccc1)O[C@@H](Cc1ccccc1)CN1CCN(CCCN(c2ccc(F)cc2)c2ccc(F)cc2)CC1 | 87.4 nM | 1950 nM | 6.92 nM | 1680 nM | 13 | 282 | 243
18 | OC(CCN1CCN(CCCN(c2ccc(F)cc2)c2ccc(F)cc2)CC1)c1ccccc1 (racemic) |  |  | 3.45 nM |  |  |  | 
